Source: ChEMBL document CHEMBL3734704, “Synthesis and Biological Evaluation of Novel Bouchardatine Derivatives as Potential Adipogenesis/Lipogenesis Inhibitors for Antiobesity Treatment” (J Med Chem, 2015)
Calls of active or inactive are those of the source. The rule behind the calls is not given here.

Tests used:
[1] = Decrease in triglyceride accumulation in mouse 3T3L1 cells at 10 uM for 3 days oil red O staining based microscopic analysis; assay type: functional, cell-based; details: 3T3-L1
Method in brief: (§1)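 3T3-L1 cells differentiated from 2 days post-confluence with IBMX/dexamethasone/insulin cocktail for 3 days, then insulin medium to Day 6. Compounds at 1 and 10 µM added Day 0 for 3 days. Triglyceride read on Day 6 with Oil Red O (formaldehyde fixation, 30 min stain, isopropanol extraction, OD 510 nm); n = 3.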

[2] = system: HepG2; assay: Decrease in triglyceride level in human HepG2 cells at 1 uM after 24 hrs by GPO-POD assay in presence of 0.5 mM oleic acid sodium; assay type: functional
Method in brief: (§2)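 HepG-2 cells seeded, then after 24 h exposed to 0.5 mM oleic acid sodium plus compound (1 µM; dose series up to 10 µM) for 24 h, DMSO vehicle. Cells lysed in 0.2% Triton X-100 for 1 h, sonicated, centrifuged. Triglyceride measured by GPO-POD kit and cholesterol by kit, both normalized to BCA protein; n = 3.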

[3] = Decrease in triglyceride level in mouse 3T3L1 cells during all developmental stages at 0.5 uM for 9 days; assay type: functional, cell-based; details: 3T3-L1
Method in brief: (§3)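 During 3T3-L1 differentiation with compound present (0.5 µM, or 5 µM for one compound), cells were collected and counted every day and triglyceride content was measured by TG assay.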

[4] = system: 3T3-L1; assay: Inhibition of cell differentiation in mouse 3T3L1 cells assessed as delayed time point of cell contact inhibition at 0.5 uM for 9 days; assay type: functional
Method in brief: (§4)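 3T3-L1 preadipocytes were induced to differentiate (IBMX/dexamethasone/insulin for 3 days, then insulin) with compound added from day 0 at 0.5 or 5 µM; DMSO vehicle served as control. Cells were collected and counted every day to follow proliferation and to find when contact inhibition resumed.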

[5] = system: HepG2; assay: Decrease in cholesterol level in human HepG2 cells at 1 uM after 24 hrs by […] assay in presence of 0.5 mM oleic acid sodium; assay type: functional; method in brief: as §2
[6] = system: 3T3-L1; assay: Activation of AMPK-mediated ACC in mouse 3T3L1 cells assessed as increase in phophorylated ACC level at 0.2 mM after 24 hrs by western blot analysis; assay type: cell-based
Method in brief: (§5)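 3T3-L1 cells in DMEM/10% FBS at 37 °C, 5% CO2, exposed for 10 min, 2 h or 24 h alongside a DMSO vehicle. Cells were lysed in RIPA with PMSF, Na3VO4, NaF and protease inhibitors. Lysates were run on SDS-PAGE and blotted to PVDF, blocked in 5% BSA, then probed with primary antibodies for 16 h at 4 °C and an HRP secondary. Bands were normalised to GAPDH, with the 10 min DMSO group set as 100%; n = 3.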

[7] = system: 3T3-L1; assay: Activation of AMPK-mediated ACC in mouse 3T3L1 cells assessed as increase in phophorylated ACC level at 0.2 mM after 10 mins by western blot analysis; assay type: cell-based; method in brief: as §5
[8] = Downregulation of C/EBP beta mRNA level in mouse 3T3L1 cells at 0.2 mM after 24 hrs by RT-PCR analysis; assay type: functional, cell-based; details: 3T3-L1
[9] = Downregulation of SREBP-1c mRNA level in mouse 3T3L1 cells at 0.2 mM after 24 hrs by RT-PCR analysis; assay type: functional, cell-based; details: 3T3-L1
[10] = Downregulation of PPAR-gamma mRNA level in mouse 3T3L1 cells at 0.2 mM after 2 hrs by RT-PCR analysis; assay type: functional, cell-based; details: 3T3-L1
[11] = Downregulation of C/EBP delta mRNA level in mouse 3T3L1 cells at 0.2 mM after 24 hrs by RT-PCR analysis; assay type: functional, cell-based; details: 3T3-L1
[12] = system: 3T3-L1; assay: Activation of AMPK alpha in mouse 3T3L1 cells assessed as increase in phophorylated AMPK alpha at Thr 172 residue level at 0.2 mM after 24 hrs by western blot analysis; assay type: cell-based; method in brief: as §5
[13] = system: 3T3-L1; assay: Effect on LKB1 expression in mouse 3T3L1 cells at 0.2 mM after 10 mins, 2 and 24 hrs by western blot analysis; assay type: functional, cell-based; method in brief: as §5
[14] = Downregulation of C/EBP alpha mRNA level in mouse 3T3L1 cells at 0.2 mM after 24 hrs by RT-PCR analysis; assay type: functional, cell-based; details: 3T3-L1
[15] = system: 3T3-L1; assay: Activation of AMPK alpha in mouse 3T3L1 cells assessed as increase in phophorylated AMPK alpha at Thr 172 residue level at 0.2 mM after 10 mins by western blot analysis; assay type: cell-based; method in brief: as §5
[16] = Downregulation of C/EBP alpha mRNA level in mouse 3T3L1 cells at 0.2 mM after 2 hrs by RT-PCR analysis; assay type: functional, cell-based; details: 3T3-L1
[17] = Downregulation of PPAR-gamma mRNA level in mouse 3T3L1 cells at 0.2 mM after 24 hrs by RT-PCR analysis; assay type: functional, cell-based; details: 3T3-L1
[18] = Decrease in triglyceride accumulation in mouse 3T3L1 cells at 1 uM for 3 days oil red O staining based microscopic analysis; assay type: functional, cell-based; details: 3T3-L1; method in brief: as §1
[19] = Decrease in triglyceride level in mouse 3T3L1 cells during all developmental stages at 5 uM for 9 days; assay type: functional, cell-based; details: 3T3-L1; method in brief: as §3
[20] = system: 3T3-L1; assay: Inhibition of cell proliferation in mouse 3T3L1 cells at 5 uM for 9 days; assay type: functional, cell-based; method in brief: as §4
[21] = system: 3T3-L1; assay: Inhibition of cell differentiation in mouse 3T3L1 cells assessed as delayed time point of cell contact inhibition at 5 uM for 9 days; assay type: functional; method in brief: as §4

## O=Cc1c(-c2nc(NCCN3CCCCC3)c3ccccc3n2)[nH]c2ccccc12
[1]
  inhibition: 87.2%
[2]
  inhibition: Active
[3]
  inhibition: Active
[4]
  Time: 6 days
[5]
  inhibition (INH): > 50%

## CN(C)CCNc1nc(-c2[nH]c3ccccc3c2C=O)nc2ccccc12
[1]
  inhibition: 80.1%
[2]
  inhibition: Active

## NC(=O)c1ncn([C@@H]2O[C@H](COP(=O)(O)O)[C@@H](O)[C@H]2O)c1N
[6]
  Activity: Active
[7]
  Activity: Active
[8]
  inhibition: Active
[9]
  inhibition: Active
[10]
  inhibition: Active
[11]
  inhibition: Active
[12]
  Activity: Active
[13]
  Activity: inactive
[14]
  inhibition: Active
[15]
  Activity: Active
[16]
  inhibition: Active
[17]
  inhibition: Active

## O=Cc1c(-c2nc(NCCc3ccccc3)c3ccccc3n2)[nH]c2ccccc12
[5]
  inhibition (INH): > 50%

## CN1CCN(c2nc(-c3[nH]c4ccccc4c3C=O)nc3ccccc23)CC1
[1]
  inhibition: 81.6%

## O=Cc1c(-c2nc3ccccc3c(=O)[nH]2)[nH]c2ccccc12
[18]
  inhibition: 14.8%
[1]
  inhibition: 20.1%
[2]
  inhibition (INH): 16.7%
[19]
  inhibition: Active
[20]
  inhibition: Active
[5]
  inhibition (INH): 24.1%
[21]
  Time: 5 days

## CCN(CC)CCNc1nc(-c2[nH]c3ccccc3c2C=O)nc2ccccc12
[1]
  inhibition: 87.3%
[2]
  inhibition: Active
[5]
  inhibition (INH): > 50%

## O=Cc1c(-c2nc(NCCCN3CCOCC3)c3ccccc3n2)[nH]c2ccccc12
[3]
  inhibition: Active
[4]
  Time: 6 days

## CN(C)CCCC/N=C/c1c(-c2nc3ccccc3c(=O)[nH]2)[nH]c2ccccc12
[3]
  inhibition: Active
[4]
  Time: 6 days

## CCN(CC)c1nc(-c2[nH]c3ccccc3c2C=O)nc2ccccc12
[1]
  inhibition: 82.2%

## O=c1[nH]c(-c2[nH]c3ccccc3c2/C=N/CCN2CCCC2)nc2ccccc12
[3]
  inhibition: Active
[4]
  Time: 6 days
